PubChem BioAssay
Active and inactive are the calls of the source.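 How the source made its calls, unless noted: active means potentiation averaged over duplicate wells exceeding buffer-only control mean by more than 3 SD; inactive means the rest.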

Tests used:
[1] = nonspecific flux increase, KCNQ1-free cells – parental CHO cells, counter-screen for KCNQ1 potentiator project (AID 493006;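 active means duplicate-averaged activation above buffer control mean plus 5 SD of those controls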;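 on activation: fluorescence ratio of max minus min over baseline after K+ and Tl+ depolarization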); details: parental CHO-K1 cells, FluxOR thallium flux, at 10 µM; active compounds read high
Procedure, shortened: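 Material: parental CHO-K1 cells, FluxOR dye-loaded; Also added: Potassium/thallium depolarization pulse; Schedule: overnight 37 °C plating, 90 min dye, 20 min dark compound; Signal: kinetic FluxOR fluorescence, 10 s baseline, 110 s after stimulus.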

[2] = biological target: Potassium voltage-gated channel subfamily KQT member 1 (Homo sapiens) (UniProt P51787); test: enhancement of KCNQ1 channel thallium flux – FluxOR thallium flux, CHO cells, duplicates, confirmation (AID 493007); details: KCNQ1 cell line, FluxOR thallium flux fluorescence, at 10 µM; active compounds read high, % of reference activator effect, buffer zero;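 on outcome: cells depolarized by a potassium plus thallium sulfate stimulus after compound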
Procedure, shortened: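 System: KCNQ1-expressing CHO cell line; technique: kinetic thallium influx fluorescence with FluxOR dye, 10 s baseline, 110 s post-stimulus; timing: dye 90 min then compound 20 min, both at room temperature; controls: buffer-only wells as 0% and R-L3 activator as 100%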

[3] = biological target: Potassium voltage-gated channel subfamily KQT member 2 (Rattus norvegicus) (UniProt O88943); test: KCNQ2 thallium flux enhancement – KCNQ2-CHO-K1 cells, selectivity assay for KCNQ1 potentiator project (AID 493009;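 active means mean duplicate potentiation above the buffer control mean plus 5 SD of buffer wells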;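 further: assay conditions were tuned for KCNQ1 rather than KCNQ2 modulators; signal is max minus min fluorescence divided by baseline after thallium stimulus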); details: FluxOR thallium flux fluorescence, at 10 µM; active compounds read high, scaled: buffer 0, activator control 100
[4] = biological target: Potassium voltage-gated channel subfamily KQT member 1 (Homo sapiens) (UniProt P51787); test: KCNQ1 activators by electrophysiology – IonWorks patch clamp, KCNQ1-CHO cells, orthogonal assay for KCNQ1 potentiator project, confirmation (AID 493184;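 active means current rise at least 3 SD above the untreated control mean in each of two repeat wells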); details: automated patch clamp current, at 10 µM; active compounds read high
Procedure, shortened: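 Test system: KCNQ1-expressing CHO cells. Medium: pH 7.4 external bath. Probe or stimulus: voltage step from -90 mV holding to +40 mV, 2,000 ms. Compound: 10 µM final, single point. Detection: automated perforated-patch electrophysiology. Read-out: percent current increase versus pre-compound level. Repeats: two replicates.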

Sequence of Potassium voltage-gated channel subfamily KQT member 1 (Homo sapiens) (P51787 whole entry, looked up): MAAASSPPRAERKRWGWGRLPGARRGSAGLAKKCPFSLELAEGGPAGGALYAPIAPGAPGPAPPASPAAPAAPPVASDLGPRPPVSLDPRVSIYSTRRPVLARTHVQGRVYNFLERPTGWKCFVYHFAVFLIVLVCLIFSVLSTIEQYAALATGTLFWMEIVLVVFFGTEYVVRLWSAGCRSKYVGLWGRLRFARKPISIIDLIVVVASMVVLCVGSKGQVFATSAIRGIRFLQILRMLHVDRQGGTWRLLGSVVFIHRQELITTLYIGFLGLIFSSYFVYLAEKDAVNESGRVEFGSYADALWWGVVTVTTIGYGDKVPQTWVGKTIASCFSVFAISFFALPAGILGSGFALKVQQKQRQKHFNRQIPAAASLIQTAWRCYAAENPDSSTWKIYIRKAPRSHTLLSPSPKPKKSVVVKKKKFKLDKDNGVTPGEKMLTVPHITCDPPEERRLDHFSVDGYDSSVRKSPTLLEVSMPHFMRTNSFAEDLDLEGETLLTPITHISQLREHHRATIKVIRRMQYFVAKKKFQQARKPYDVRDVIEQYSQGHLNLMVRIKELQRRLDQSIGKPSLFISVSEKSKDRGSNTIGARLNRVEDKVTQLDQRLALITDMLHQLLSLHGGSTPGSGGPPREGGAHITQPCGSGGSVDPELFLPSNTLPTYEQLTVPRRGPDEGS
Sequence of Potassium voltage-gated channel subfamily KQT member 2 (Rattus norvegicus) (O88943 whole entry, looked up): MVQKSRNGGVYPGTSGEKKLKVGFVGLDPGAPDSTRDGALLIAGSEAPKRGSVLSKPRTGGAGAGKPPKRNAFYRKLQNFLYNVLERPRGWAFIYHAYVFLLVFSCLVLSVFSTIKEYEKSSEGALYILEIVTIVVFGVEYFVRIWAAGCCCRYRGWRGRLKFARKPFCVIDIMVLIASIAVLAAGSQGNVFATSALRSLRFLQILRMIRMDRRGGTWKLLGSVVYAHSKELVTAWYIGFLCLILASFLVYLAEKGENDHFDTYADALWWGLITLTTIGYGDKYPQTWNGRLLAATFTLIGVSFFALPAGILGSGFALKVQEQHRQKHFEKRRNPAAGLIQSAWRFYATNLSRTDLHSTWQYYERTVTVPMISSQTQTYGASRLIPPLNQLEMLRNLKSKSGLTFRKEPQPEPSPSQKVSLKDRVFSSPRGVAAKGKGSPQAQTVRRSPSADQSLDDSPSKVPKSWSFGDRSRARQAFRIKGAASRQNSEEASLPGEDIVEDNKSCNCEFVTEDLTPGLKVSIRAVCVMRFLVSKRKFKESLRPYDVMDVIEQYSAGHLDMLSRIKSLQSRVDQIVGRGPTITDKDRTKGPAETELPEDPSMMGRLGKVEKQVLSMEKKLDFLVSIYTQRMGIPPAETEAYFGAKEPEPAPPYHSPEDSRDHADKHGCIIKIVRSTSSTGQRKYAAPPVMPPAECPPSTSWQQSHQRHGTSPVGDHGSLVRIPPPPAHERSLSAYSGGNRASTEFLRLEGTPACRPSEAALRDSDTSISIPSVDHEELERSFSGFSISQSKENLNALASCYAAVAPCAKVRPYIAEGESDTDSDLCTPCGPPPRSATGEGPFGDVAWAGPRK

CC(=O)N1N=C(c2ccccc2OC(=O)/C=C/c2ccccc2)CC1c1ccccc1 (stereo not given)
outcome [1]: inactive
outcome [2]: inactive
outcome [3]: inactive
outcome [4]: inactive

Cc1csc(N/N=C/c2ccc([N+](=O)[O-])cc2)n1
outcome [1]: inactive
potentiation [2]: 46% (active)
potentiation [3]: 158% (active)
outcome [4]: inactive

CC(c1ccccc1C(O)(c1ccccc1)c1ccccc1)N(C)C (stereo not given)
outcome [1]: inactive
outcome [2]: inactive
outcome [3]: inactive
outcome [4]: inactive

COC(=O)c1ccc(CSc2ncnc3c2sc2nc(N4CCOCC4)c4c(c23)CCCC4)o1
outcome [1]: inactive
outcome [2]: inactive
outcome [3]: inactive
outcome [4]: inactive

COc1ccc(OCC(=O)NC(=S)Nc2ccc(N3CCOCC3)c(Cl)c2)cc1
activation [1]: 142% (active)
potentiation [2]: 33.5% (active)
outcome [3]: inactive
outcome [4]: inactive

O=C(CSc1nc2cc(Cl)ccc2s1)c1ccco1
outcome [1]: inactive
potentiation [2]: 24% (active)
outcome [3]: inactive
outcome [4]: inactive

O=C(/C=C/c1ccc(Br)cc1)NC(=S)Nc1ccc(S(=O)(=O)Nc2nccs2)cc1
outcome [1]: inactive
outcome [2]: inactive
outcome [3]: inactive
outcome [4]: inactive

CN1C(=O)NC(c2ccc(O)cc2)C(C(=O)c2cccs2)C1(O)C(F)(F)F (stereo not given)
outcome [1]: inactive
outcome [2]: inactive
outcome [3]: inactive
outcome [4]: inactive

CCN(C(=O)c1cc2cc3ccc(C)cc3nc2o1)c1ccc(OC)cc1
outcome [1]: inactive
outcome [2]: inactive
outcome [3]: inactive
outcome [4]: inactive

CCn1c(=S)[nH]c2scc(-c3cccs3)c2c1=O
activation [1]: 548% (active)
potentiation [2]: 246% (active)
potentiation [3]: 528% (active)
outcome [4]: inactive

Cc1ccc(C)c(SCC(=O)NC(=O)Nc2ccc3c(c2)OCCO3)c1
outcome [1]: inactive
outcome [2]: inactive
outcome [3]: inactive
outcome [4]: inactive

O=C(Nc1ccc(N2CCCCC2)cc1)c1cccnc1Cl
outcome [1]: inactive
outcome [2]: inactive
outcome [3]: inactive
outcome [4]: inactive

Cc1ccc(/C=C/C(=O)c2ccccc(=O)c2O)c(C)c1
activation [1]: 244% (active)
potentiation [2]: 118% (active)
potentiation [3]: 280% (active)
outcome [4]: inactive

COC(=O)c1ccccc1NC(=O)Cn1c(=O)n(Cc2ccccc2)c(=O)c2c(C)c(C)sc21
outcome [1]: inactive
outcome [2]: inactive
outcome [3]: inactive
outcome [4]: inactive

Cc1[nH]n(-c2ccccc2)c(=O)c1/C=N/N(c1ccccc1)c1ccccc1
outcome [1]: inactive
potentiation [2]: 47% (active)
outcome [3]: inactive
outcome [4]: inactive

O=C(c1ccccc1NS(=O)(=O)c1ccc(Br)cc1)N1CCOCC1
activation [1]: 306% (active)
potentiation [2]: 112% (active)
potentiation [3]: 326% (active)
outcome [4]: inactive

CC1Oc2ccccc2OC1(O)c1ccccn1 (stereo not given)
activation [1]: 142% (active)
potentiation [2]: 26.5% (active)
potentiation [3]: 142% (active)
outcome [4]: inactive

COc1cccc(C(=O)NNC(=O)C(=O)Nc2ccc(OC)cc2OC)c1
activation [1]: 178% (active)
potentiation [2]: 41% (active)
potentiation [3]: 202% (active)
outcome [4]: inactive

C/C(N)=C(/C#N)C(=O)COc1ncnc2ccc(Br)cc12
outcome [1]: inactive
outcome [2]: inactive
outcome [3]: inactive
outcome [4]: inactive

O=C(O)CCCN1C(=O)C2C3c4ccccc4C(c4ccccc43)[C@@H]2C1=O (stereo not given in full)
outcome [1]: inactive
outcome [2]: inactive
outcome [3]: inactive
outcome [4]: inactive

NC(=O)COC(=O)c1ccccc1Nc1ccc(SC(F)F)cc1
outcome [1]: inactive
potentiation [2]: 26% (active)
potentiation [3]: 147% (active)
outcome [4]: inactive

COc1ccc(/C=N/NC(=O)c2[nH]nc3c2CCc2ccccc2-3)cc1OC
activation [1]: 240% (active)
potentiation [2]: 85% (active)
potentiation [3]: 228% (active)
outcome [4]: inactive

Cc1ccc(-c2noc(CCC(=O)Nc3ccccc3N3CCN(C)CC3)n2)cc1
outcome [1]: inactive
outcome [2]: inactive
outcome [3]: inactive
outcome [4]: inactive

O=S(=O)(NC(=S)NC1CCCCC1)c1ccc(Br)cc1
activation [1]: 200% (active)
potentiation [2]: 52% (active)
potentiation [3]: 190% (active)
outcome [4]: inactive

CN(Cc1nccs1)C(=O)c1ccc(OC2CCN(Cc3ccccn3)CC2)cc1
outcome [1]: inactive
outcome [2]: inactive
outcome [3]: inactive
outcome [4]: inactive

Cc1ccc(C(C#N)c2ccc3c(C(F)(F)F)cc(C(F)(F)F)nc3n2)cc1 (stereo not given)
activation [1]: 150% (active)
potentiation [2]: 114% (active)
potentiation [3]: 222% (active)
outcome [4]: inactive

COc1cc(/C=C2\C(=O)N(C)C(=S)N2C)ccc1O
outcome [1]: inactive
outcome [2]: inactive
outcome [3]: inactive
outcome [4]: inactive

CC(=O)Nc1ccc(S(=O)(=O)N2CCC(C(=O)O)CC2)cc1
outcome [1]: inactive
outcome [2]: inactive
outcome [3]: inactive
outcome [4]: inactive

Cc1ccnc(NC(=S)NC(=O)c2cncc(Br)c2)c1
outcome [1]: inactive
outcome [2]: inactive
outcome [3]: inactive
outcome [4]: inactive

COC(=O)c1sc(NC(=S)NC(=O)c2ccccc2F)nc1C
outcome [1]: inactive
outcome [2]: inactive
outcome [3]: inactive
outcome [4]: inactive
